Format in all cases: functional
For assay [1], the system named is Cryptococcus neoformans. The experiment in a line: Antifungal activity against Cryptococcus neoformans after 48 hrs by microdilution assay. The gist of the method: (§1)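 Broth microdilution in triplicate; compounds in DMSO, serially diluted in sterile distilled water, final 25 to 0.2 μg/mL; fungi kept on Sabouraud dextrose agar, inocula diluted in Sabouraud dextrose broth. p-Iodonitrotetrazolium violet (0.2 mg/mL stock) added as growth indicator; incubation 35 °C, 100% relative humidity. MIC = lowest concentration inhibiting growth, read at 24 and 48 h. Amphotericin B positive, DMSO negative control.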

For assay [2], the system named is Candida albicans. Description: Antifungal activity against Candida albicans ATCC 10231 after 24 hrs by microdilution assay. The gist of the method: as §1
For assay [3], the system named is Cryptococcus neoformans. Description: Antifungal activity against Cryptococcus neoformans after 24 hrs by microdilution assay. The gist of the method:
as §1

For assay [4], the system named is Candida albicans. The experiment in a line: Antifungal activity against Candida albicans ATCC 10231 after 48 hrs by microdilution assay. In a few lines:
as §1
In general terms: Broth dilution looks for growth in wells or tubes with falling amounts of substance.

≈ marks a conversion by molar mass, not a printed value.

Take `C=CCc1c(O)cc(O)c2c(=O)cc(C)oc12`: the MIC against Cryptococcus neoformans [1], in the assay with Candida albicans [2], against Cryptococcus neoformans [3] and in the assay on Candida albicans [4] was 13.5 µM (≈ 3.14 µg/mL) in each case.

Turning to `C=CCc1c2c(c(O)c(C(C)=O)c1OC)C=CC(C)(C)O2`, the MIC (commonly the smallest concentration in the dilution series that meets the test's criterion for growth inhibition) stood at 43.3 µM (≈ 12.5 µg/mL) in the assay on Cryptococcus neoformans [1], 86.7 µM (≈ 25 µg/mL) with Candida albicans [2], 21.7 µM (≈ 6.26 µg/mL) against Cryptococcus neoformans [3] and 86.7 µM (≈ 25 µg/mL) against Candida albicans [4].

`C=CCc1c2c(c(O)c3c(=O)cc(C)oc13)C=CC(C)(C)O2`: the MIC in the assay on Cryptococcus neoformans [1] amounted to 10.5 µM (≈ 3.13 µg/mL); against Candida albicans [2], 41.9 µM (≈ 12.5 µg/mL); against Cryptococcus neoformans [3], 10.5 µM (≈ 3.13 µg/mL); with Candida albicans [4], 83.8 µM (≈ 25 µg/mL).

With `Cc1cc(=O)c2c(O)c3c(cc2o1)OCC(CO)=CC3`, the MIC turned out to be 5.7 µM (≈ 1.56 µg/mL) in the assay on Cryptococcus neoformans [1], 11.4 µM (≈ 3.13 µg/mL) in the assay on Candida albicans [2], 5.7 µM (≈ 1.56 µg/mL) against Cryptococcus neoformans [3] and 11.4 µM (≈ 3.13 µg/mL) against Candida albicans [4].

On to `Cc1cc(=O)c2c(O)cc3c(c2o1)CC=C(CO)CO3`, for which the MIC in the assay with Cryptococcus neoformans [1] turned out to be 5.7 µM (≈ 1.56 µg/mL); with Candida albicans [2], 11.4 µM (≈ 3.13 µg/mL); with Cryptococcus neoformans [3], 5.7 µM (≈ 1.56 µg/mL); against Candida albicans [4], 11.4 µM (≈ 3.13 µg/mL).

`CC(=O)OCC1=CCc2c(cc(O)c3c(=O)cc(C)oc23)OC1`: the MIC in the assay on Cryptococcus neoformans [1], in the assay with Candida albicans [2], in the assay with Cryptococcus neoformans [3] and with Candida albicans [4] was 9.9 µM (≈ 3.13 µg/mL) throughout.

Take `C[C@@H]1[C@H](O)[C@@H](C)/C=C/C=C/C=C/C=C/C=C/C=C/C=C/[C@H](O[C@@H]2O[C@H](C)[C@@H](O)[C@H](N)[C@@H]2O)C[C@@H]2O[C@](O)(C[C@@H](O)C[C@@H](O)[C@H](O)CC[C@@H](O)C[C@@H](O)CC(=O)O[C@H]1C)C[C@H](O)[C@H]2C(=O)O` [AMPHOTERICIN B]: the MIC with Cryptococcus neoformans [1] came out at 0.42 µM (≈ 0.388 µg/mL); against Candida albicans [2], 0.42 µM (≈ 0.388 µg/mL); against Cryptococcus neoformans [3], 0.42 µM (≈ 0.388 µg/mL); in the assay with Candida albicans [4], 0.84 µM (≈ 0.776 µg/mL).

Take `Cc1cc(=O)c2c(O)cc(O)cc2o1` [NOREUGENIN]: the MIC against Cryptococcus neoformans [1], in the assay on Candida albicans [2], against Cryptococcus neoformans [3] and against Candida albicans [4] was 16.3 µM (≈ 3.13 µg/mL) in each case.

`CC(=O)OCC1=CCc2c(cc3oc(C)cc(=O)c3c2O)OC1`: the MIC against Cryptococcus neoformans [1] amounted to 4.9 µM (≈ 1.55 µg/mL); against Candida albicans [2], 19.8 µM (≈ 6.26 µg/mL); against Cryptococcus neoformans [3] it was 4.9 µM (≈ 1.55 µg/mL); against Candida albicans [4], 19.8 µM (≈ 6.26 µg/mL).

In the case of `COc1cc2c(c(OC)c1C(C)=O)CC=C(CO)CO2`, the MIC with Cryptococcus neoformans [1] came out at 11.2 µM (≈ 3.12 µg/mL); against Candida albicans [2] it was 11.2 µM (≈ 3.12 µg/mL); against Cryptococcus neoformans [3], 11.2 µM (≈ 3.12 µg/mL); in the assay with Candida albicans [4] it was 22.5 µM (≈ 6.26 µg/mL).

The record behind these values is ChEMBL document CHEMBL4665752, “Synthesis and Antifungal Activity of Chromones and Benzoxepines from the Leaves of Ptaeroxylon obliquum” (2020).
